# Measurements reported in the M2OR odorant receptor database.
# How the values were obtained:
# Conditions in all cases: stereoisomer not certain
# O51D1 I89V = tested on: O51D1 I89V
# Outline: (§1)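 Each receptor–molecule pair is labelled responsive or non-responsive (inactive) according to whether the original authors judged the measured signal statistically different from baseline. The data were taken from the main text and supplementary material of published papers and checked for typos and inconsistencies. Assay methods differed by source, with transient luciferase assays in mammalian cell lines being common.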
# O51F1 [1] = tested on: O51F1
# Outline: as §1
# Target sequence in this assay (as listed by the source): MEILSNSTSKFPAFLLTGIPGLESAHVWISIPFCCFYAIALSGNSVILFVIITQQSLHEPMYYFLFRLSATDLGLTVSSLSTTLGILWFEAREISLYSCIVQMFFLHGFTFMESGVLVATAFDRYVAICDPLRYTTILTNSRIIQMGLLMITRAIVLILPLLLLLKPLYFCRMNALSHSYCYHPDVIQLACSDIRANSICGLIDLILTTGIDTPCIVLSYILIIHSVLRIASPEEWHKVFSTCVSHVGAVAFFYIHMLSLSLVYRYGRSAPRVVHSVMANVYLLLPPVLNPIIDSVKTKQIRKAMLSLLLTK
# O51F1 [2] = tested on: O51F1; remark: listed apart in the source
# Outline: as §1
# Target sequence in this assay (as listed by the source): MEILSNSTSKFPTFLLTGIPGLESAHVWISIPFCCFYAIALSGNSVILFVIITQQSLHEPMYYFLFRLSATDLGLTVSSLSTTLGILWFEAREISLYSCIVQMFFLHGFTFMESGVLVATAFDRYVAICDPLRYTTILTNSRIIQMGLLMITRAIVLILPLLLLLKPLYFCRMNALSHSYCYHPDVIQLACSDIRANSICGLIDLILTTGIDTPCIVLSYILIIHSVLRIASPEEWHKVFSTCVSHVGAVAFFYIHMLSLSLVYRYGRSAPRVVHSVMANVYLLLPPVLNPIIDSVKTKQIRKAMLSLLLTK
# O51F2 Y341S = tested on: O51F2 Y341S
# Sequence of O51F2 Y341S (as listed by the source, stated change not applied): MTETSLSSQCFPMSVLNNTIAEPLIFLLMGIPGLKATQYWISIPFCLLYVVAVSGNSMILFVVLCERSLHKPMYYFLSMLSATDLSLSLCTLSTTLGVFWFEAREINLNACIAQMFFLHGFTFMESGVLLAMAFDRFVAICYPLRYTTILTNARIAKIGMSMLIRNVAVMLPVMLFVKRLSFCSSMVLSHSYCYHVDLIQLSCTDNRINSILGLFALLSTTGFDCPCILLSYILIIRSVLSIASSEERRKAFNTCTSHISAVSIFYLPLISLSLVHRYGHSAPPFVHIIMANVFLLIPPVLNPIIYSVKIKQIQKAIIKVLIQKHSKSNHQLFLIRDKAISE
# Outline: as §1
# O51G1 = tested on: O51G1
# Sequence of O51G1 (as listed by the source): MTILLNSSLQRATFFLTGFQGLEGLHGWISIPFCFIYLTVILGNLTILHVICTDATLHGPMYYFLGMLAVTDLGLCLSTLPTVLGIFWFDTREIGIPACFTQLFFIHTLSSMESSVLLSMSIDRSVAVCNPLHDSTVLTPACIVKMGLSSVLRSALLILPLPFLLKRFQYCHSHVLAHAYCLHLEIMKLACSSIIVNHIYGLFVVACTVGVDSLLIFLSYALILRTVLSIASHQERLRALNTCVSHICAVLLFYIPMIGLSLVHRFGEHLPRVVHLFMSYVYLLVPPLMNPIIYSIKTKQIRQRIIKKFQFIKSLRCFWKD
# Outline: as §1
# O51I1 V164L = tested on: O51I1 V164L
# Sequence of O51I1 V164L (as listed by the source, stated change not applied): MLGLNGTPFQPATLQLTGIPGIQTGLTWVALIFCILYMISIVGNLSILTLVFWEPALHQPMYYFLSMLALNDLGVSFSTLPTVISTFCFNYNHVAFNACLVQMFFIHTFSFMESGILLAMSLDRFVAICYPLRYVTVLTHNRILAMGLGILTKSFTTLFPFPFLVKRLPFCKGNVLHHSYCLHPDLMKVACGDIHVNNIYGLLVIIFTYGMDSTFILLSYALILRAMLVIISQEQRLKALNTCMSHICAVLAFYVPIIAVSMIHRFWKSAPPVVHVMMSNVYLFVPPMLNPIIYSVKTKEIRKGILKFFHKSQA
# Outline: as §1
# O51J1 R75H I202V = tested on: O51J1 R75H I202V
# Outline: as §1
# O51L1 [3] = tested on: O51L1
# Outline: as §1
# Target sequence in this assay (as listed by the source): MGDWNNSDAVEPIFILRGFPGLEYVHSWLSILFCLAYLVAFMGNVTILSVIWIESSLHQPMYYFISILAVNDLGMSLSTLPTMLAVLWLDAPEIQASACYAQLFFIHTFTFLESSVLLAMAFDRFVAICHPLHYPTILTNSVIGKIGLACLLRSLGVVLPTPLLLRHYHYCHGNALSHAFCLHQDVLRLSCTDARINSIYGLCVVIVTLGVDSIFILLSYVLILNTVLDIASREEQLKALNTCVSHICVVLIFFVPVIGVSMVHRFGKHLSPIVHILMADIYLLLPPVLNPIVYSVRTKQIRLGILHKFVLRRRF
# O51L1 [4] = tested on: O51L1; remark: listed apart in the source
# Outline: as §1
# Target sequence in this assay (as listed by the source): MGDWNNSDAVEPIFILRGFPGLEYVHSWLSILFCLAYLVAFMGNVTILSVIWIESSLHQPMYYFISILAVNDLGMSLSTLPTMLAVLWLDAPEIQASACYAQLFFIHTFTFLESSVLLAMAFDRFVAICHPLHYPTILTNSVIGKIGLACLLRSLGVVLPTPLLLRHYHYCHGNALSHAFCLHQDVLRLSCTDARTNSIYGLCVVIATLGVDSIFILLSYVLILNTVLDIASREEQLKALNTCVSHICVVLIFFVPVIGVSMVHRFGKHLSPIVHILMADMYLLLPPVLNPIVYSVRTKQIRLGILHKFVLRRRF
# O51T1 = tested on: O51T1
# Sequence of O51T1 (as listed by the source): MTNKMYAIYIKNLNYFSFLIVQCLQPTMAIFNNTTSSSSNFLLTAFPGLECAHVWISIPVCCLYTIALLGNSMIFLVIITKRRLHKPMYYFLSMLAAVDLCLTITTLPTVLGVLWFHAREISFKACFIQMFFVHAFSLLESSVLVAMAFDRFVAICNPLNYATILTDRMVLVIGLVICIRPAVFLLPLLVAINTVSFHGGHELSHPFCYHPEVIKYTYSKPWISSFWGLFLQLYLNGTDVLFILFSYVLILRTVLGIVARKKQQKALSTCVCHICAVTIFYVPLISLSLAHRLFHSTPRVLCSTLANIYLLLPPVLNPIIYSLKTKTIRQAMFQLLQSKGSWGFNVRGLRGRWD
# Outline: as §1
# 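Further: active if original authors judged signal statistically different from baseline.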
# Sequence of O51D1 I89V (as listed by the source, stated change not applied): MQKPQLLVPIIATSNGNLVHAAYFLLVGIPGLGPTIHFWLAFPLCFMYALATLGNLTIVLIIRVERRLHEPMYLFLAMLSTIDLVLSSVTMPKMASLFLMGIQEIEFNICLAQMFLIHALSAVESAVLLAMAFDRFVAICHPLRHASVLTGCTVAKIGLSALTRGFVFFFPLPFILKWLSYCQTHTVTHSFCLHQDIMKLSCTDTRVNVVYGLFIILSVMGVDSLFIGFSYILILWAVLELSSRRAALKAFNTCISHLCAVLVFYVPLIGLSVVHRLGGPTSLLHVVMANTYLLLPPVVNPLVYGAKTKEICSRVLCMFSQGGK
structure (smiles),measurement,setting,value
C=CCOC(=O)Cc1ccccc1,odorant receptor agonist call,O51D1 I89V,inactive
same,odorant receptor agonist call,O51F1 [1],inactive
same,odorant receptor agonist call,O51F1 [2],inactive
same,odorant receptor agonist call,O51F2 Y341S,inactive
same,odorant receptor agonist call,O51G1,inactive
same,odorant receptor agonist call,O51I1 V164L,inactive
same,odorant receptor agonist call,O51J1 R75H I202V,inactive
same,odorant receptor agonist call,O51L1 [3],active
same,odorant receptor agonist call,O51L1 [4],active
same,odorant receptor agonist call,O51T1,inactive
